# Compound activity deposited in PubChem BioAssay by Broad Institute.
# The sample as a whole holds a higher share of hits than the screen did.
# INS-1E ATP HTS: INS-1E beta cell protection from cytokine death | 20,000 compounds, 0.1% hits | AID 488910 | protection from cytokine-induced ATP loss, % at 10 µM | INS-1E cytokine-induced death, ATP luminescence, 48 h; normalised: neutral wells 0, positive control 100;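 active = mean replicate protection from cytokine-induced ATP loss at least 50% and at least 75% of replicates each reaching 50%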
#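 Assay system: INS-1E rat insulinoma cells. Amount: 8000 cells per well. Medium: phenol-red-free RPMI with 5% fetal bovine serum. Reagent: IL-1β, TNF-α and IFN-γ cytokine mix. Doses: one compound concentration, pin transfer. Schedule: 48 h co-treatment, 10 min post-lysis read. Detection: CellTiter-Glo luminescence measuring cellular ATP.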
# A1 apoptosis 2: A1 inhibition read as caspase activation; MEF A1-2A-BIM cells, caspase-Glo luminescence, 3 h; percent of clofoctol response, DMSO zero; caspase activation, % (test concentration not listed); 24,000 tested, under 10 active; in the data active = caspase activation above about 5.9%
#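 System: mouse embryonic fibroblasts co-expressing A1 and BIM (A1-2A-BIM), primed for A1 dependence; amount: 2500 cells/well; doses: 50 nL pinned compound; schedule: cells settled overnight, compound exposure 3 h at 37 °C, 5% CO2; detection: Caspase-Glo 3/7 luminescence, 1 h at room temperature; read-out: Caspase-3/7 activation, seen as rise in luminescence signal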
# T cruzi HTS: inhibitors of intracellular Trypanosoma cruzi | intracellular Trypanosoma cruzi in host cells, plate reader | activity score (inhibition), % at 5.01 µM | 22,000 compounds, 4.9% hits; in the data active = activity score above about 55%;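 note: parasites and compound incubated about four days before reading; 0% = median of neutral control wells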
# * marks the source's active call; other numbers are inactive results; ? = inconclusive; / = no result given.
SMILES,INS-1E ATP HTS,A1 apoptosis 2,T cruzi HTS
C[C@@H]1CN([C@H](C)CO)C(=O)Cc2cc(NS(=O)(=O)c3ccc(Cl)cc3)ccc2O[C@H]1CN(C)Cc1ccc(Cl)c(Cl)c1,5,/,65*
C[C@@H]1CCCCO[C@@H](CN(C)Cc2ccc(Cl)c(Cl)c2)[C@@H](C)CN([C@@H](C)CO)C(=O)c2cc(NC(=O)Nc3cccc4ccccc34)ccc2O1,/,1,/
C[C@H](CO)N1C[C@H](C)[C@H](CN(C)C(=O)Nc2ccc(C(F)(F)F)cc2)Oc2c(NC(=O)c3nc4ccccc4s3)cccc2C1=O,-41,/,63*
C[C@@H]1CN([C@@H](C)CO)C(=O)c2cc(NC(=O)NC3CCCCC3)ccc2O[C@@H](C)CCCCO[C@@H]1CN(C)S(=O)(=O)c1cn(C)cn1,/,1,/
C[C@H]1CN([C@@H](C)CO)C(=O)c2cccc(NC(=O)CCCCCC(=O)Nc3ccccc3N)c2O[C@H]1CN(C)Cc1ccc(-c2ccccc2)cc1,-5,1,68*
O=C(N/N=C/c1ccccc1Cl)c1ccccn1,-2,-10,-12
COC(=O)CCCCCCC(=O)N/N=C/c1ccccc1Cl,0,/,-23
O=C(O)CCCCCC(=O)N/N=C/c1ccoc1,-3,0,-8
C[C@H](CO)N1C[C@H](C)[C@@H](CN(C)Cc2ccc(Oc3ccccc3)cc2)Oc2c(NC(=O)c3ccncc3)cccc2C1=O,-2,0,66*
C[C@H](CO)N1C[C@H](C)[C@@H](CN(C)Cc2ccccc2)Oc2c(NC(=O)c3ccc(-c4nccs4)cc3)cccc2C1=O,-9,/,53
C[C@@H]1CCCCO[C@@H](CN(C)C(=O)C2CCCCC2)[C@@H](C)CN([C@H](C)CO)C(=O)c2cc(NC(=O)c3ccncc3)ccc2O1,-1,-1,-5
O=C(CCCCCC(=O)N/N=C/C1=CCCCC1)NO,/,1,/
Cc1cccc(CN(C)C[C@@H]2Oc3ncc(C#Cc4ccccc4)cc3C(=O)N([C@H](C)CO)C[C@@H]2C)c1,/,0,74*
O=C(CCCCC(=O)N/N=C/c1ccc(F)c(Oc2ccccc2)c1)NO,49,/,-1
CC(C)NC(=O)Nc1ccc2c(c1)C(=O)N([C@@H](C)CO)C[C@@H](C)[C@@H](CN(C)S(=O)(=O)c1cccs1)OCCCC[C@@H](C)O2,/,0,/
COC(=O)c1cn(CC(=O)Nc2ccon2)nn1,/,-1,/
C=CCOC(=O)[C@]12O[C@@]3(COC[C@H](c4ccccc4)N3C1=O)[C@H]1C(=O)N(c3ccccc3)C(=O)[C@H]12,/,-1,/
C[C@@H]1CN([C@H](C)CO)C(=O)Cc2cc(NC(=O)Nc3ccc(C(F)(F)F)cc3)ccc2O[C@@H]1CN(C)Cc1ccccc1,-32,/,69*
C[C@H]1CN([C@@H](C)CO)C(=O)c2cc(NC(=O)Cc3cn(C)c4ccccc34)ccc2O[C@H]1CN(C)Cc1ccc(C(F)(F)F)cc1,/,0,43*
C[C@H](CO)N1C[C@H](C)[C@@H](CN(C)Cc2ccc(C(=O)O)cc2)Oc2ccc(NC(=O)C3CCCCC3)cc2C1=O,2,/,-15
COc1ccc(S(=O)(=O)Nc2ccc3c(c2)CC(=O)N([C@H](C)CO)C[C@@H](C)[C@H](CN(C)CC2CCCCC2)O3)cc1,-9,-1,59*
COc1ccc(S(=O)(=O)Nc2ccc3c(c2)CC(=O)N([C@@H](C)CO)C[C@@H](C)[C@H](CN(C)Cc2ccccc2)O3)cc1,/,-1,/
C[C@H](CO)N1C[C@H](C)[C@@H](CN(C)Cc2ccc(C(=O)Nc3ccccc3N)cc2)Oc2c(cccc2N(C)C)C1=O,-1,3,6
C[C@H]1CN([C@@H](C)CO)C(=O)Cc2cc(NC(=O)Cc3cn(C)c4ccccc34)ccc2O[C@@H]1CN(C)Cc1ccc(-c2ccccc2)cc1,-25,/,74*
C[C@@H]1CN([C@H](C)CO)C(=O)c2cccc(NC(=O)C3CCOCC3)c2O[C@@H]1CN(C)S(=O)(=O)c1cccs1,4,0,-3
SMILES,INS-1E ATP HTS,A1 apoptosis 2,T cruzi HTS
C[C@H](CO)N1C[C@H](C)[C@H](CN(C)S(=O)(=O)c2ccc(Cl)cc2)Oc2ccc(NS(=O)(=O)c3ccc(Cl)cc3)cc2C1=O,/,-1,64*
CC(C)(C)OC(=O)NC1(/C=N/NC(=O)CCCCCC(=O)NO)CCCC1,/,0,/
C[C@@H]1CN([C@H](C)CO)C(=O)c2cccc(NC(=O)Nc3ccc(C(F)(F)F)cc3)c2O[C@@H]1CN(C)C(=O)Nc1ccc(C(F)(F)F)cc1,-112,0,75*
C[C@H]1CN([C@@H](C)CO)C(=O)Cc2cc(NC(=O)Nc3ccc(F)cc3)ccc2O[C@@H]1CN(C)Cc1ccc(Cl)c(Cl)c1,-46,/,?
O=C(CCCCCC(=O)Nc1ccccc1O)N/N=C/c1ccc([N+](=O)[O-])s1,/,0,/
C[C@@H]1CN([C@@H](C)CO)C(=O)c2cccc(NC(=O)c3nc4ccccc4s3)c2O[C@@H]1CN(C)Cc1ccc(C(F)(F)F)cc1,-56,-1,61*
C[C@@H]1CN([C@@H](C)CO)C(=O)Cc2cc(NC(=O)Nc3ccc(C(F)(F)F)cc3)ccc2O[C@@H]1CN(C)S(=O)(=O)c1cccs1,-20,1,73*
C[C@@H]1CN([C@@H](C)CO)C(=O)c2cc(NC(=O)Nc3cccc4ccccc34)ccc2O[C@@H]1CN(C)Cc1ccc(C(F)(F)F)cc1,/,/,59*
O=C(CCCCCCC(=O)Nc1ccccc1O)N/N=C/c1ccccc1[N+](=O)[O-],2,/,-1
C[C@H]1CN([C@@H](C)CO)C(=O)Cc2cc(NC(=O)Nc3ccccc3)ccc2O[C@H]1CN(C)Cc1ccc(Oc2ccccc2)cc1,-16,/,-4
C[C@H]1CN([C@@H](C)CO)C(=O)Cc2cc(NC(=O)Nc3ccc(F)cc3)ccc2O[C@@H]1CN(C)Cc1ccc(C(=O)Nc2ccccc2N)cc1,6,-1,33
Cc1ccc(/C=N/NC(=O)CCCCCC(=O)O)o1,-3,0,-15
O=C(NO)c1ccc(C(=O)N/N=C/c2ccccc2O)cc1,9,-1,-31
C[C@@H]1CN([C@@H](C)CO)C(=O)c2cccc(NC(=O)c3ccc(-c4nccs4)cc3)c2O[C@@H]1CN(C)Cc1ccc(C(=O)Nc2ccccc2N)cc1,?,0,75*
